One data set has as its system T. gondii. In words: T. gondii inhibition in vitro. The data set is classed as cell-based, Toxoplasma gondii. The method in brief:
(§1)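 Confluent HFF (20,000 cells/well, D10, 37°C, 5% CO2) infected with 2,000 dTomato-expressing tachyzoites (type I RH or type II PRU). Invasion allowed for 12 h, then media replaced. Test compound added at 0 to 100 μM in duplicate. Parasite fluorescence read at day 5 post-infection for IC50.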

The test system of data set [1] is T. gondii RH-dTom tachyzoites in pretreated HFF cells. In words: Host cell pre-treatment assay. The data set is classed as cell-based, Toxoplasma gondii. Conditions: HFF cells exposed to 10 μM for 24 h, washed, then infected with RH-dTom. The method in brief:
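HFF seeded at 20,000 cells/well in D10 and grown to confluence. Treated with 10 μM test compound for 24 h, then washed three times with D10 media. Infected with 2,000 RH-dTom (red fluorescent dTomato) tachyzoites. Parasite growth read by fluorescence at day 5 (methods) or day 4 (figure legend) post-infection. Run in triplicate.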

For data set [2], the system named is murine-derived macrophage (NR-9456). The data set can be described thus: Cell toxicity assay. To be noted: read-out: NR-9456 IC50, 24 h. In kind it is cell-based. The method in brief: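 Bone marrow-derived murine macrophages kept in D10 (DMEM, 10% heat-inactivated bovine serum, 2 mM L-glutamine, penicillin/streptomycin, 20% Medium 199, gentamicin) at 37°C, 5% CO2. Grown to confluence in 96-well plates, then exposed to test compound at 0 to 100 μM for 24 h. Alamar blue added for 4 h, and fluorescence read for IC50.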

The subject of another data set is hepatocytes (HC04). Conditions: read-out: HC04 IC50; cytotoxicity; ref Guigemende 2010; cited from earlier work.
Data set [3] can be described thus: Partition coefficient by gradient HPLC. The data set is classed as physicochemical.
Data set [4] is described as follows: Metabolic stability in human liver microsomes. The data set is classed as in vitro ADME. Conditions: for CLint, in vitro / T1/2: 1 μM, 0.4 mg/mL protein. For orientation: Microsomes from liver hold many membrane-bound enzymes, among them those of drug oxidation.
Data set [5] in a line: Metabolic stability in mouse liver microsomes. The data set is classed as in vitro ADME. To be noted: for CLint, in vitro / T1/2: 1 μM, 0.4 mg/mL protein.
In another data set the target is human albumin column (Homo sapiens, UniProt P02768). In words: Chromatography-based protein binding. In kind it is in vitro ADME. To be noted: plasma protein binding estimated using a chromatographic method.
human albumin column, sequence (P02768 25-609): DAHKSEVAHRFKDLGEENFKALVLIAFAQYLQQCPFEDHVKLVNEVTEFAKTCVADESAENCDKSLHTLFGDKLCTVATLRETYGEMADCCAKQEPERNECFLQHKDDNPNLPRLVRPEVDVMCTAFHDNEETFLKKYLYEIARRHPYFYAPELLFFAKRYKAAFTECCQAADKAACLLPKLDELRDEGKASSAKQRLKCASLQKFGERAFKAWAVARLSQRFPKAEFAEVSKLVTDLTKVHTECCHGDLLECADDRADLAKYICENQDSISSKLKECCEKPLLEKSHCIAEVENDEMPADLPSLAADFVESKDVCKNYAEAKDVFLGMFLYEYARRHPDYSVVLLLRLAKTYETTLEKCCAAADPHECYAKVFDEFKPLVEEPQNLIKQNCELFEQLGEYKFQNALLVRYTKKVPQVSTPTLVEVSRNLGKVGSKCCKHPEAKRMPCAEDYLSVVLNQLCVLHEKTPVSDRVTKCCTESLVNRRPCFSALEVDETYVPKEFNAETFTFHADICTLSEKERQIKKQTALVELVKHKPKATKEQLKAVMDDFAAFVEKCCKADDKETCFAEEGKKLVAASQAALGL
In a further data set the test system is B lymphocyte (RAJI). Conditions: read-out: RAJI IC50; cytotoxicity; ref Guigemende 2010; cited from earlier work.
Data set [6] concerns Human foreskin fibroblast (HFF). Conditions: read-out: HFF IC50; cytotoxicity; ref Guigemende 2010; cited from earlier work.
Data set [7] relates to Salmonella typhimurium (TA100 strain). The data set can be described thus: Bacterial reverse mutation. The data set is classed as cell-based. Conditions: for Ames Assay (TA100): 3x the averaged T. gondii IC50, 48 replicates, point mutagenicity.
The next data set relates to kidney (HEK293). To be noted: read-out: HEK293 IC50; cytotoxicity; ref Guigemende 2010; cited from earlier work.
Data set [8] can be described thus: Kinetic aqueous solubility by nephelometry. In kind it is physicochemical. To be noted: pH 6.5 phosphate buffer; 30 min at room temperature; 1% DMSO.
For data set [9], the system named is five mammalian cell lines (HFF, HEK293, HC04, RAJI, NR-9456). The data set can be described thus: Cytotoxicity across five mammalian cell lines / in vitro therapeutic index. The data set is classed as cell-based. Conditions: at the concentrations tested.
The subject of the next data set is T. gondii PRU-dTom. In words: T. gondii PRU-dTom. In kind it is cell-based. Conditions: Toxoplasma gondii, 120 h, read-out: T. gondii PRU-dTom IC50. The method in brief: as §1
For data set [10], the system named is T. gondii RH-dTom tachyzoites. The data set can be described thus: In vivo T. gondii survival study. To be noted: lethal dose of T. gondii strain RH tachyzoites. Set-up: species or system Swiss Webster CFW mice.
The mark [11] stands for this setting: cytotoxicity, 0 to 100 μM, Alamar blue.

SMILES strings stand for the structures. pIC50: −log10 of the molar value. Like-named read-outs stand apart in the source and are kept apart here.

In general, pIC50 refers to −log10 of the IC50, conventionally taken in molar units.

On to `NNC(=O)c1ccncc1` [isoniazid], for which the “Efficacy against Toxoplasma gondii in vitro” value in the data set on T. gondii (data not shown) is on record as “no efficacy”.
Turning to `CC(C)(C)c1cc(/N=N/C(=O)c2ccncc2)cc(C(C)(C)C)c1O` [KG8], in data set [1], the “Decrease of T. gondii growth after host cell pre-treatment” value (“Decrease of T. gondii growth” for short) is given as “no effect”. The negative logarithm of the IC50 (pIC50) in data set [2] (setting [11]) is under 4.00; with hepatocytes (HC04), under 4.55; in the data set with B lymphocyte (RAJI), 6.17; in data set [6] it was under 4.55; in the data set on kidney (HEK293) it was 6.01. Also, the “gLogD (pH 7.4)” value in data set [3] stood at 3.9. Also, the “Predicted EH (hepatic extraction ratio)” value in data set [4] is recorded as 0.6. For the same molecule, the “CLint, in vitro” value in data set [4] was found to be 37 μL/min/mg protein; in [5], 180 μL/min/mg protein. For the same molecule, the T1/2 in data set [4] was found to be 47 min; in data set [5], 10 min. The “cPPB (% bound)” value on human albumin column is listed as over 99.5 % bound. Moreover, in [7], the “Ames Assay (TA100)” value is recorded as “Negative”. Moreover, in data set [8], the Sol6.5 kinetic solubility lay in the range of 3.1 to 6.3 µg/mL. For the same molecule, in data set [9], the “Cell lines whose growth was inhibited” value was 2/5.
On to `CCc1nc(N)nc(N)c1-c1ccc(Cl)cc1` [Pyrimethamine, reference compound], for which the pIC50 in data set [2] (Mus musculus, Macrophage) was under 4.00; with hepatocytes (HC04), under 4.00; in the data set with T. gondii PRU-dTom, 6.10; with T. gondii (Toxoplasma gondii, read-out: T. gondii IC50 in vitro), 5.82 to 6.60; in the data set on B lymphocyte (RAJI), under 4.00; in data set [6], under 4.00. In the data set with kidney (HEK293), the pIC50 was under 4.00. Further, the “Mice spared (survival)” value in [10] (21 mg/kg) is listed as 100%.
Regarding `CC(C)(C)c1cc(C2C(C#N)=C(N)OC3=C2C(=O)CCC3)cc(C(C)(C)C)c1O` (stereo not drawn) [KG7], in data set [1], the “Decrease of T. gondii growth” value is “no effect”. Further, the negative logarithm of the IC50 (pIC50) in data set [2] (setting [11]) is under 4.00; in the data set with hepatocytes (HC04), 5.52; with B lymphocyte (RAJI) it was 5.52; in data set [6] it was under 4.44; in the data set with kidney (HEK293), under 4.44. Further, the “gLogD (pH 7.4)” value in data set [3] stood at 3.9. Moreover, the “Predicted EH (hepatic extraction ratio)” value in [4] is on record as 0.97; in data set [5], over 0.94. The “CLint, in vitro” value is recorded as 746 μL/min/mg protein in data set [4] and over 886 μL/min/mg protein in [5]. Besides, the T1/2 in data set [4] is recorded as 2 min; in data set [5] it was under 2 min. Besides, the “cPPB (% bound)” value on human albumin column is given as 93 % bound. For the same molecule, the “Ames Assay (TA100)” value in [7] is “Negative”. Also, the “Effect on S. typhimurium growth in Ames assay” value in data set [7] (TA100 strain) is “appeared to inhibit S. typhimurium growth”. This molecule came in with a Sol6.5 kinetic solubility in data set [8] of 3.1 to 6.3 µg/mL. Also, in [9], the “Cell lines whose growth was inhibited” value is 2/5.
For `CCOc1ccc(/C=C/c2nc(=O)c3ccccc3o2)cc1` [KG3], the “Decrease of T. gondii growth” value in [1] is listed as 21%. For the same molecule, the pIC50 in data set [2] (setting [11]) is under 4.00; in the data set on hepatocytes (HC04), under 4.40; in the data set with B lymphocyte (RAJI), under 4.40; in [6], under 4.40; in the data set on kidney (HEK293) it was under 4.40. Moreover, in [3], the “gLogD (pH 7.4)” value was determined as 2.8. Further, the “Predicted EH (hepatic extraction ratio)” value in data set [4] is given as 0.88. The “CLint, in vitro” value in data set [4] is on record as 129 μL/min/mg protein; in [5] it was over 886 μL/min/mg protein. The T1/2 in data set [4] is 9 min; in data set [5], under 2 min. Also, the “Mice spared (survival)” value in [10] (20 mg/kg IP twice daily) came to 33%. Also, the “cPPB (% bound)” value on human albumin column is recorded as 99 % bound. The “Ames Assay (TA100)” value in data set [7] is “Negative”. The same molecule displayed a Sol6.5 kinetic solubility in data set [8] of 1.2 to 2.2 µg/mL. In data set [9], the “Cell lines whose growth was inhibited” value is reported as “did not inhibit the growth of any of the five cell lines”.

Source of the values: PMC5809185 (Parasitology international, 2018).
